The text below walks through data of ChEMBL document CHEMBL1123835, “Synthesis and biological properties of actinomycin D chromophoric analogues substituted at the 7-carbon with aziridine and aminopropoxy functions” (1987).

One experiment has as its system B16. In words: compound was evaluated in vitro for growth inhibition of B16 (Murine melanoma cell line) cell. The settings on record: Mus musculus, read-out: ID50 (the source's name). Type of experiment: functional. The method, boiled down: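 Murine B16 melanoma cells were grown as a monolayer culture in log-phase growth. Compounds were dissolved in Me2SO/saline, with under 1% Me2SO in the final growth medium. ID50 (ng/mL) is the concentration giving 50% growth inhibition after 48 h, averaged over three experiments.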

Experiment [1] can be described thus: Compound was evaluated for the elevation in temperature (degrees Celsius) for thermal denaturation of DNA. The method, boiled down:
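Calf-thymus DNA at 5.2 × 10^-5 M with drug at 2.5 × 10^-5 M in 0.01 M phosphate buffer (pH 7) with 10^-5 M EDTA. Thermal denaturation curves were recorded on a thermoprogrammed spectrophotometer with a quartz cell. ΔTm = Tm of DNA–drug complex minus Tm of DNA, with melting in the 67-85 °C range.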

In a further experiment the test system is CCRF-CEM. In words: In vitro growth inhibition of CCRF-CEM (Human leukemic lymphoblastic) cell. The format is functional. The settings on record: read-out: ID50 (the source's name). The method, boiled down:
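Human CCRF-CEM lymphoblastic leukemia cells were grown in continuous spinner (suspension) culture in log phase. Compounds were dissolved in Me2SO/saline, with under 1% Me2SO in the final medium. ID50 (ng/mL) is the concentration giving 50% growth inhibition at 48 h, averaged over three experiments.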

Experiment [2] is described as follows: Compound was evaluated for the elevation in temperature (degrees Centigrade) for thermal denaturation of DNA.

Values after ≈ are worked out from the molar mass of the structure shown. *1 amine or outer side, *2 acyl side, *3 side chain or, on linkers, in order; H or OH if unused. Where a SMILES comes first, the peptide text is derived from it. Bridges are numbered along the chain shown (N, C = ends). Roman numbers before positions name the chains, in order. [ ]: non-standard residue; d: D form. Actinocin(1to9) = Cc1c2oc3c(C)ccc(C(=O)[*:2])c3nc-2c(C(=O)[*:1])c(N)c1=O; NMeV = CN[C@H](C(=O)O)C(C)C; Sar = CNCC(=O)O Some results are limits rather than exact numbers.

`Cc1c2oc3c(C)c(OCC(C)N)cc(C(=O)NC4C(=O)N[C@H](C(C)C)C(=O)N5CCC[C@H]5C(=O)N(C)CC(=O)N(C)[C@@H](C(C)C)C(=O)O[C@H]4C)c3nc-2c(C(=O)NC2C(=O)N[C@H](C(C)C)C(=O)N3CCC[C@H]3C(=O)N(C)CC(=O)N(C)[C@@H](C(C)C)C(=O)O[C@H]2C)c(N)c1=O` (some centres not stated): the IC50 was 0.055 µg/mL (≈ 0.0414 µM) in the experiment on B16 and 0.06 µg/mL (≈ 0.0452 µM) with CCRF-CEM. Further, the Change in Tm in experiment [1] stood at 4.8.

As for `Cc1c2oc3c(C)ccc(C(=O)N[C@@H]4C(=O)N[C@H](C(C)C)C(=O)N5CCC[C@H]5C(=O)N(C)CC(=O)N(C)[C@@H](C(C)C)C(=O)O[C@@H]4C)c3nc-2c(C(=O)N[C@@H]2C(=O)N[C@H](C(C)C)C(=O)N3CCC[C@H]3C(=O)N(C)CC(=O)N(C)[C@@H](C(C)C)C(=O)O[C@@H]2C)c(N)c1=O` [DACTINOMYCIN] (I: T[dV]P[Sar][NMeV] / II: T[dV]P[Sar][NMeV]; ester I:1-I:C, II:1-II:C; linker I:N-II:N via Actinocin(1to9)), the IC50 in the experiment with B16 turned out to be 0.0033 µg/mL (≈ 0.00263 µM); with CCRF-CEM, 0.013 µg/mL (≈ 0.0104 µM). In addition, in experiment [1], the Change in Tm worked out at 8.

Regarding `C=CCOc1cc(C(=O)NC2C(=O)N[C@H](C(C)C)C(=O)N3CCC[C@H]3C(=O)N(C)CC(=O)N(C)[C@@H](C(C)C)C(=O)O[C@H]2C)c2nc3c(C(=O)NC4C(=O)N[C@H](C(C)C)C(=O)N5CCC[C@H]5C(=O)N(C)CC(=O)N(C)[C@@H](C(C)C)C(=O)O[C@H]4C)c(N)c(=O)c(C)c-3oc2c1C` (some centres not stated), the IC50 in the experiment on B16 is > 1 µg/mL; in the experiment on CCRF-CEM, > 0.75 µg/mL. In experiment [1], this molecule yielded a Change in Tm of 6.8.

For `Cc1c2oc3c(C)c(OCC4CN4)cc(C(=O)NC4C(=O)N[C@H](C(C)C)C(=O)N5CCC[C@H]5C(=O)N(C)CC(=O)N(C)[C@@H](C(C)C)C(=O)O[C@H]4C)c3nc-2c(C(=O)NC2C(=O)N[C@H](C(C)C)C(=O)N3CCC[C@H]3C(=O)N(C)CC(=O)N(C)[C@@H](C(C)C)C(=O)O[C@H]2C)c(N)c1=O` (some centres not stated), the IC50 was 0.11 µg/mL (≈ 0.0829 µM) in the experiment with B16 and 0.076 µg/mL (≈ 0.0573 µM) in the experiment on CCRF-CEM. For the same molecule, in experiment [2], the Change in Tm worked out at 2.8.
